Data set [1] is described as follows: Lipophilicity, log P of the compound. It is filed as physicochemical. Particulars: octanol/water.
The test system of data set [2] is RAW264.7. Briefly: Cytotoxicity against LPS-stimulated mouse RAW264.7 cells by MTT assay. It is filed as cell-based. The method, boiled down:
(§1)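 Viability of ATCC RAW 264.7 cells, grown in DMEM with 10% FBS and 1% antibiotics at 37 °C under 5% CO₂, read by MTT assay with or without LPS at the compound concentrations used for the PGE₂ assay.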
For orientation: Tetrazolium assays rely on reduction of a dye to a coloured formazan, in cell work by metabolically active cells.

Data set [3] relates to RAW264.7. In words: Cytotoxicity against mouse RAW264.7 cells by MTT assay. It is filed as cell-based. The method, boiled down:
as §1

For data set [4], the target named is T1, Prostaglandin G/H synthase 2 (Mus musculus) (UniProt Q05769).
T1 sequence (whole entry): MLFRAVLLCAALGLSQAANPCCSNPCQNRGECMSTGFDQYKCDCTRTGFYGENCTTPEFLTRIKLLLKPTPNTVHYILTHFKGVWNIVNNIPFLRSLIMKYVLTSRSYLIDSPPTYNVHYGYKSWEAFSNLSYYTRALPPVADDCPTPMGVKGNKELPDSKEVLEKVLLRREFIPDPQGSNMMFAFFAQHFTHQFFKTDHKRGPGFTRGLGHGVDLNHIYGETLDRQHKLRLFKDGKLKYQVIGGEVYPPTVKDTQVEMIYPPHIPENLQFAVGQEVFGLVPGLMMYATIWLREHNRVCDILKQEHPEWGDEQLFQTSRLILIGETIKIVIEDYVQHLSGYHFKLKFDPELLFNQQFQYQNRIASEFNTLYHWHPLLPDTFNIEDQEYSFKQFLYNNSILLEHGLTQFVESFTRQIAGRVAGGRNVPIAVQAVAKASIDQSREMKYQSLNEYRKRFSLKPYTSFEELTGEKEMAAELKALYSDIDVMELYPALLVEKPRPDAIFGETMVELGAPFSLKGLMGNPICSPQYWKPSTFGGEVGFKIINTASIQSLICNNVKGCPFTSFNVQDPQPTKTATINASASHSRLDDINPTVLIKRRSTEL
In words: Inhibition of COX-2-induced PGE2 production in LPS-stimulated mouse Raw 264.7 cells at 10 uM preincubated for 1 hr before LPS challenge measured after 24 hrs by ELISA. The procedure, abridged: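 ATCC RAW 264.7 cells in DMEM with 10% FBS and 1% antibiotics, 37 °C, 5% CO₂, seeded at 2 × 10⁵ cells/well. Compound pre-incubated 1 h, then LPS added, 24 h further. PGE₂ in medium measured by ELISA. % inhibition = 100 × [1 − (treated + LPS − basal)/(LPS only − basal)]. Arithmetic means, n = 3.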
For orientation: ELISA stands for enzyme-linked immunosorbent assay.

The target in data set [5] is T2, Prostaglandin G/H synthase 2 (Mus musculus, UniProt Q05769).
T2 sequence (Q05769 whole entry): T1 sequence (whole entry)
Briefly: Inhibition of COX-2-induced PGE2 production in LPS-stimulated mouse Raw 264.7 cells preincubated for 1 hr before LPS challenge measured after 24 hrs by ELISA. The method, boiled down: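 RAW 264.7 cells (ATCC), cultured in DMEM with 10% FBS and 1% antibiotics at 37 °C under 5% CO₂, seeded at 2 × 10⁵ cells/well. 1 h compound pre-incubation preceded LPS addition and 24 h incubation. Medium PGE₂ quantified by ELISA; IC₅₀ reported from inhibition relative to basal and LPS-only controls.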

Data set [6] in a line: Dissociation constant, pKa of the compound. It is filed as physicochemical.

By logP is commonly meant the decadic logarithm of the partition coefficient of the neutral form, usually between octanol and water. Low readings indicate a more hydrophilic compound, high ones a more lipophilic compound. In general, inhibition refers to the drop in the measured response relative to a control, in per cent. In data set [1], `CS(=O)(=O)c1ccc(-c2c(Cl)nc(Cl)n2-c2ccc(F)c(F)c2)cc1` registered a logP of 4.44. In addition, the Activity entry in the data set with RAW264.7 [2] and in the data set on RAW264.7 [3] was “Non-toxic” each time. This molecule also registered an inhibition in data set [4] of 81%.

Turning to `CS(=O)(=O)c1ccc(-c2c(Cl)ncn2-c2ccc(F)c(F)c2)cc1`, the Activity entry with RAW264.7 [2] and in the data set with RAW264.7 [3] was “Non-toxic” in each case. The inhibition in data set [4] was determined as 56%.

Regarding `CS(=O)(=O)c1ccc(-c2c(Br)nc(Br)n2-c2ccc(F)cc2F)cc1`, in data set [1], the logP turned out to be 4.64. The Activity result in the data set with RAW264.7 [2] and in the data set on RAW264.7 [3] was “Non-toxic” each time. In addition, the inhibition in data set [4] turned out to be 15%.

On to `CS(=O)(=O)c1ccc(-c2cnc(Cl)n2-c2ccc(F)cc2F)cc1`, for which the Activity entry in the data set with RAW264.7 [2] and with RAW264.7 [3] was “Non-toxic” each time. The molecule also came in with an inhibition in data set [4] of 42%.

With `CS(=O)(=O)c1ccc(-c2c(Br)ncn2-c2ccc(F)c(F)c2)cc1`, the logP in data set [1] was 3.72. The Activity result in the data set with RAW264.7 [2] and in the data set with RAW264.7 [3] was “Non-toxic” each time. The molecule also displayed an inhibition in data set [4] of 7%.

The IC50 is the concentration at which inhibition is half-maximal. High values mean a need for much substance, low ones inhibition by little substance. Regarding `CS(=O)(=O)c1ccc(-c2cncn2-c2ccc(F)cc2F)cc1`, it took 6520 nM to reach half-maximal inhibition in data set [5] (IC50). For the same molecule, the Activity result in the data set on RAW264.7 [2] and with RAW264.7 [3] was “Non-toxic” throughout. In data set [4], this molecule displayed an inhibition of 84%.

On to `CS(=O)(=O)c1ccc(-c2cnc(I)n2-c2ccc(F)c(F)c2)cc1`, for which the logP in data set [1] worked out at 3.88. The Activity result in the data set on RAW264.7 [2] and in the data set with RAW264.7 [3] was “Non-toxic” each time. Moreover, in data set [4], the inhibition amounted to 90%.

In general, pKa refers to the pH at which an ionisable group is half protonated. A higher pKa goes with a group that holds its proton tightly. In turn, `CS(=O)(=O)c1ccc(-c2c(Cl)nc(Cl)n2-c2ccc(F)cc2F)cc1` returned a logP in data set [1] of 3.64. In addition, in data set [6], the pKa was 1.07. In addition, inhibition in data set [5] was half-maximal at 550 nM (IC50). The Activity result in the data set on RAW264.7 [2] and with RAW264.7 [3] was “Non-toxic” each time. In data set [4], this molecule registered an inhibition of 98%.

`CS(=O)(=O)c1ccc(-c2cnc(Br)n2-c2ccc(F)c(F)c2)cc1`: in data set [1], the logP stood at 3.7. The same molecule had a pKa in data set [6] of 4.05. Also, the IC50 in data set [5] came out at 580 nM. Further, the Activity result in the data set on RAW264.7 [2] and with RAW264.7 [3] was “Non-toxic” in each case. Moreover, the inhibition in data set [4] turned out to be 99%.

In the case of `CS(=O)(=O)c1ccc(-c2cncn2-c2ccc(F)c(F)c2)cc1`, the Activity entry with RAW264.7 [2] and with RAW264.7 [3] was “Non-toxic” in each case.

Values taken from ChEMBL document CHEMBL2157885, “Synthesis of 1,5-diarylhaloimidazole analogs and their inhibitory activities against PGE₂ production from LPS-treated RAW 264.7 cells” (Bioorg Med Chem, 2012).
